# Bioassay records deposited in PubChem by several laboratories.
# TNAP inh no acc: TNAP (human) inhibition, acceptor-free conditions | inhibition, % at 20 µM | P05186 | purified TNAP, CDP-star luminescence, 30 min | actives 0.26% (n = 200,000);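 active = tissue-nonspecific alkaline phosphatase inhibition above about 50% at 20 µM in the single-dose screen, limit read from the data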;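 also: 0% = DMSO negative control and 100% = EDTA positive control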
# Target sequence (P05186 whole entry, looked up): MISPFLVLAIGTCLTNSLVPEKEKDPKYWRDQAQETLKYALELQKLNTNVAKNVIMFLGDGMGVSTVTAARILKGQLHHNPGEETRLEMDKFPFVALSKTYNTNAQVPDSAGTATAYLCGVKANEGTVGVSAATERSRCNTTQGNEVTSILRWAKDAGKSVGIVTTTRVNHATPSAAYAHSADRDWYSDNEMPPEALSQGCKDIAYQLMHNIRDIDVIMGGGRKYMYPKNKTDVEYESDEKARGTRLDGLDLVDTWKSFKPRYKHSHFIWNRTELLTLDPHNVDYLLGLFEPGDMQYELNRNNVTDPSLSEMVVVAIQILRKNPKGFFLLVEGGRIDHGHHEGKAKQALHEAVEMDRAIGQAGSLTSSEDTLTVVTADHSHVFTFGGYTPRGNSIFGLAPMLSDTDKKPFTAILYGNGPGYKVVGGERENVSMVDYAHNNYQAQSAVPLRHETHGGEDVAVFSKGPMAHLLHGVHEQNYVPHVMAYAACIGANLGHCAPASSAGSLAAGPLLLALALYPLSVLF
# TNAP act hiacc: increases human TNAP activity under high phosphate acceptor concentration. activation factor at 20 µM. AID 1136. 200,000 tested, under 10 active. purified TNAP, CDP-star luminescence, 1 M DEA, 30 min; active compounds read high; 0 = EDTA background, 1 = DMSO-only activity. P05186;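 active = activation factor at least 2 at 20 µM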
#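 system = human TNAP | amount = enzyme diluted 1/800 final | reagent = 100 µM CDP-star substrate | signal = luminescent substrate turnover signal | dosing = one dose, 20 µM | benchmarks = EDTA negative control, DMSO positive control | measure = activation factor | timing = 30 min reaction, room temperature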
# Redox H2O2 prof: compounds producing H2O2 with reducing agent – biochemical, NIH compound library profiling, artefact control for MLSCN library redox annotation, primary screen; DTT-dependent redox cycling H2O2, phenol red/HRP absorbance; 100% = 100 µM peroxide control, 0% = buffer; activation, % at 10 µM; actives 0.03% (n = 200,000);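 active = activation of at least 50% relative to the plate's high and low controls in the primary single-dose screen; inactive = activation below 50%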;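 also: compound incubated with DTT at 0.8 mM final as the reducing agent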
# PERK inhibitor: human PERK inhibition, primary cell-based screen | Q9NZJ5 | CHO PERK-DD fusion, SEAP luminescence translation reporter | inhibition, % at 5.6 µM | actives 0.17% (n = 220,000) | AID 1416;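 active = inhibition above the mean inhibition of all tested compounds plus 3 SD, set separately per screening campaign, cut at about 2.9% in these data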;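 also: PERK kinase domain activated by AP20187 dimerizer at 100 nM; 0% = DMSO with dimerizer and 100% = rapamycin at 8.4 µM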
# p97 ATPase inh: blocks human p97 ATPase activity. P55072. recombinant p97 ATPase, Kinase-Glo ATP luminescence, 3 h. inhibition, % at 8 µM. actives 0.42% (n = 220,000). AID 1481; in the data active = inhibition above about 15%;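 also: 0% = DMSO vehicle and 100% = wells lacking enzyme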
# TNAP inh hi DEA: blocks human TNAP under high phosphate acceptor concentration | actives 0.03% (n = 200,000) | purified TNAP, CDP-star luminescence, 1 M DEA | inhibition, % at 20 µM | P05186;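 active = over 50% inhibition of tissue-nonspecific alkaline phosphatase at 20 µM in the single-dose screen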;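 also: plate controls were DMSO wells for no effect and EDTA-quenched wells as full inhibition for full effect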
# DTT redox conf: generates H2O2 by DTT-dependent redox cycling, confirmed in dose response; shares compounds with Redox H2O2 prof; actives 40% (n = 60); phenol red-HRP absorbance; AID 1234; EC50, µM;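 active = EC50 under a set limit for hydrogen peroxide production with the reducing agent DTT present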
# p97 confirm: human p97 ATPase inhibition, confirmation; recombinant p97 ATPase, Kinase-Glo ATP luminescence; AID 1517; shares compounds with p97 ATPase inh; actives 44% (n = 760); inhibition, % at 8 µM;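 active = percent inhibition of p97 ATPase above a set limit, the primary screen's mean plus 3 SD, cut at about 15% in these data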;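 also: 0% = DMSO wells and 100% = wells lacking p97 protein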
# Starred values were filed as active, the others as inactive; . = no result given. A selection: hits, their analogues and other compounds. The true share with any hit is near 0.86%.
SMILES,TNAP inh no acc,TNAP act hiacc,Redox H2O2 prof,PERK inhibitor,p97 ATPase inh,TNAP inh hi DEA,others
COc1cc(/C=C/[N+](=O)[O-])ccc1O,53*,0.6,0,0,2,38,
CCN(CC)c1ccc(/C=C/[N+](=O)[O-])cc1,40,0.7,0,0,2,33,
CC12CC[C@H]3[C@@H](CCC4(O)C[C@H](O)CCC34/C=N/NC(=O)c3ccccc3O)C1(O)CCC2C1=CC(=O)OC1 (stereo not given in full),.,.,.,3.1*,10,.,
CC12CC[C@H]3[C@@H](CCC4(O)C[C@H](O)CCC34/C=N/NC(=O)c3ccc(O)cc3)C1(O)CCC2C1=CC(=O)OC1 (stereo not given in full),.,.,.,2.9*,6,.,
O=c1c2ccccc2nc(/C=C/c2ccc(O)cc2)n1-c1cccc(O)c1,9,0.9,0,1,6,13,
CC[C@@]1(O)C(=O)OCc2c1cc1n(c2=O)Cc2cc3c(NC(=O)CN)cccc3nc2-1,.,.,.,1,14,.,
O=C1N(c2nncs2)CCN1[N+](=O)[O-],.,.,.,1,3,.,
CCn1nc(/C=C/c2ccccc2)nc2c(=O)n(C)c(=O)nc1-2,4,1,152*,0,34*,2,DTT redox conf=>50;p97 confirm=37*
CCOc1ccc2nc(N=Nc3c(O)[nH]c(=S)[nH]c3=O)sc2c1,36,0.5,-2,1,1,53*,
Oc1ccc(/C=N/NP(=S)(c2ccccc2)c2ccccc2)cc1O,77*,0.8,-1,0,3,18,
COc1ccc(CCNC2CCCCC2)cc1OC,-4,1,0,1,4,-1,
CN(C)c1ccc(C(=O)N/N=C/C23CC[C@@H](O)CC2(O)CC[C@@H]2[C@@H]3CCC3(C)C(C4=CC(=O)OC4)CCC23O)cc1 (stereo not given in full),.,.,.,0,1,.,
CCCCCCC(=O)c1c(O)n(-c2ccc(OC)cc2)c(=O)[nH]c1=O (tested in a mixture with another compound),.,.,.,1,1,.,
COc1ccc(Cn2c(O)c(/C=N/NC(=O)c3ccccc3)c(=O)[nH]c2=O)cc1,71*,1,0,1,8,0,
O=C1NC(=O)N(Cc2ccco2)C(=O)/C1=C/c1ccc(-c2cccc([N+](=O)[O-])c2)o1,27,1,0,1,15*,-2,
CCCCCCn1c(O)c(/C=N/N2CCCCCC2)c(=O)[nH]c1=O,.,.,.,0,-4,.,
Cc1cccnc1NC1=NCC(C)S1 (stereo not given),-5,1,71*,1,4,-5,DTT redox conf=>50
O=c1[nH]c2ccccc2n1CCCN1CCC(n2c(=O)[nH]c3cc(Cl)ccc32)CC1,70*,0.9,1,1,7,10,
Oc1ccccc1/C=N/NP(=S)(c1ccccc1)c1ccccc1,-12,1,-1,-1,-6,-4,
OC12ONC(c3ccccn3)C1N1CCC2CC1 (stereo not given),-5,1,0,1,6,-4,
CCc1cccc(C)c1NC(=S)N1CC2CC(C1)c1cccc(=O)n1C2 (stereo not given),4,1,0,1,-1,-1,
FCCN(CCF)c1cccc(Cl)c1,.,.,.,1,2,.,
CC12CC[C@H]3[C@@H](CCC4(O)C[C@H](O)CCC34/C=N/NC(=O)c3ccccc3F)C1(O)CCC2C1=CC(=O)OC1 (stereo not given in full),.,.,.,1,6,.,
CN(C)[C@@H]1C(=O)C(C(N)=O)=C(O)[C@@]2(O)C(=O)C3=C(O)c4c(O)cccc4[C@@](C)(O)[C@H]3[C@H](O)[C@@H]12,-2,1,3,0,19*,3,p97 confirm=40*
Oc1cc2c(cc1O)[C@H]1c3ccccc3CN[C@@H]1CC2,92*,0.9,.,2,8,7,
SMILES,TNAP inh no acc,TNAP act hiacc,Redox H2O2 prof,PERK inhibitor,p97 ATPase inh,TNAP inh hi DEA,others
NC(=S)c1cn(C2OC(CO)C(O)C2O)c2ncnc(N)c12 (stereo not given),.,.,.,3.1*,3,.,
O=C1NC(=S)N(Cc2ccco2)C(=O)/C1=C\c1cccs1,-12,0.9,-1,1,41*,10,
CC(C(=O)Nc1ccc(Br)cc1C(=O)c1ccccc1)N1CCOCC1 (stereo not given),-8,1,0,-1,4,-2,
COc1ccc(C(=O)N2CCCC2=O)cc1,-7,1,0,3.0*,6,-2,
CN1C(=O)C(=Cc2ccc(SC3CCCCC3)o2)C(=O)N(C)C1=O,14,1,0,3.0*,2,4,
CCCCn1c(NS(=O)(=O)c2ccc(C)cc2)c(C(=O)OCC)c2nc3ccccc3nc21,-34,1,0,0,0,0,
O=C1NC(=S)NC(=O)C1=Cc1ccc2c(c1)CCN2CCCCl,.,.,.,1,18*,.,
COC(=O)c1nc(-c2ccc3c(n2)C(=O)C(N)=C(OC)C3=O)c(N)c(-c2ccc(OC)c(OC)c2O)c1C,.,.,.,-1,17*,.,p97 confirm=34*
COc1ccc(CC(=O)N2CCN(C)CC2)cc1,-5,1,0,1,-3,2,
CC(Cc1ccccc1)[n+]1cc(/N=C(\[O-])Nc2ccccc2)on1 (stereo not given),-2,1,0,-1,0,3,
CCC1(OC(=O)CN)C(=O)OCc2c1cc1n(c2=O)Cc2cc3ccccc3nc2-1 (stereo not given),.,.,.,4.9*,1,.,
COc1cccc(-n2c(/C=C/c3ccc(O)c(O)c3)nc3ccccc3c2=O)c1,84*,0.7,-1,0,6,31,
CC(Cc1cccs1)NCc1ccccc1 (stereo not given),-6,1,-1,-1,3,2,
CC[C@@]1(O)C(=O)OCc2c1cc1n(c2=O)Cc2cc3ccccc3nc2-1,.,.,.,6.0*,3,.,
COc1ccc(Cn2c(O)c(/C=N/NC(=O)c3ccncc3)c(=O)[nH]c2=O)cc1,.,.,.,1,7,.,
CN1CN(c2cccc([N+](=O)[O-])c2)CN=C1N[N+](=O)[O-],-1,1,0,1,3,1,
CCC(=NCC1CCCO1)c1c(O)n(-c2ccc(OC)cc2)c(=O)[nH]c1=O (stereo not given),.,.,.,0,5,.,
CCCCn1c(NC(=O)c2ccco2)c(C(=O)OCC)c2nc3ccccc3nc21,-12,1,81*,0,33*,-4,DTT redox conf=>50;p97 confirm=35*
